rCAG RNA binder – molecules binding r(CAG) RNA repeats | r(CAG) RNA repeat, TO-PRO-1 dye displacement fluorescence | AID 651821 | inhibition, % at 3 µM | 1.3% of 370,000 active;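 active = inhibition above the plate cutoff, the mean of all test compounds on that plate plus 3 SD, cut at about 35% in these data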;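 note: higher means more dye released from RNA so lower well fluorescence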
LMPTP inh – blocks human LMPTP phosphatase; recombinant LMPTP-A, OMFP fluorogenic substrate, fluorescence intensity; inhibition, % at 20 µM; 0.22% of 360,000 active; AID 651560;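 active = compounds that cut the enzyme signal by at least half of the control window in the single-dose screen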
Target sequence (P24666 whole entry, looked up): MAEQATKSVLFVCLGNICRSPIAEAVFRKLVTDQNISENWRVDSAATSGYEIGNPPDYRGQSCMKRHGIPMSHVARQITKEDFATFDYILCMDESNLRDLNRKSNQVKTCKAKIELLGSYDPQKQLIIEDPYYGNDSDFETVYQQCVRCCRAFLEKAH
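Test system: LMPTP-A, protein tyrosine phosphatase of low molecular weight; Input: 0.625 nM enzyme; Incubation: 50 min dark incubation at room temperature; Signal: endpoint fluorescence intensity from OMFP dephosphorylation; Read-out basis: % inhibition versus control wells.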
Scp1 inh – blocks human Scp-1 phosphatase activity; Q9GZU7; Recombinant Scp1, phosphopeptide, malachite green phosphate absorbance; inhibition, % at 20 µM; 0.88% of 340,000 active; AID 493091;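 active = inhibition above about 50% at 20 µM, limit read from the data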
Target sequence (Q9GZU7 76-261 limits assumed): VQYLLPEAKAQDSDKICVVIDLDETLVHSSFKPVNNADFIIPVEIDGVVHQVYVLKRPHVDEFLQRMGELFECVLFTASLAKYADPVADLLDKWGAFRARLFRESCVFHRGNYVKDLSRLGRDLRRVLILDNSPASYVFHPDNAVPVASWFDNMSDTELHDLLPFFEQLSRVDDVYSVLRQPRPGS
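Test system: SCP-1 phosphatase catalytic domain, residues 76-261 | Compound dosing: One concentration, 20 µM, with 1.0% DMSO | Schedule: 45 min room-temperature reaction, 5 min colour, 30 min stabiliser | Detection: Absorbance at 630 nm | Read-out basis: % inhibition of SCP-1 phosphate liberation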
NadD inh – blocks S. aureus nicotinate mononucleotide adenylyltransferase. AID 602399. purified NadD enzyme, colorimetric absorbance read-out. 0.78% of 360,000 active. inhibition, % at 20 µM; in the data active = inhibition above about 26%
STEP block – blocks human striatal-enriched tyrosine phosphatase | P54829 | recombinant STEP, OMFP fluorogenic substrate, fluorescence | inhibition, % at 20 µM | 0.25% of 360,000 active;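 active = inhibition at 20 µM, scaled per plate between control wells, above about 37%, limit read from the data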
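material = STEP tyrosine phosphatase | reagent = fluorogenic phosphatase substrate OMFP at 25 µM final | doses = single compound dose of 20 µM, 1% DMSO final | schedule = 20 min reaction, room temperature, in the dark | measured by = fluorescence, 480/540 nm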
rCAG binder conf – r(CAG) RNA repeat binding, confirmation | shares compounds with rCAG RNA binder | 70% of 4,300 active | TO-PRO-1 dye displacement fluorescence | AID 652065 | inhibition, % at 3 µM;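 active = inhibition above a per-plate cutoff, the mean inhibition of sample wells plus 3 SD, cut at about 35% in these data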;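 note: loss of TO-PRO-1 fluorescence as compound displaces dye from 1x1 AA loop RNA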
dCAG dye counter – DNA CAG dye complex inhibition counter-screen; shares compounds with rCAG RNA binder; d(CAG) DNA oligo TO-PRO-1 dye displacement, fluorescence; inhibition, % at 3 µM; 94% of 4,300 active; AID 652068;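 active = inhibition above its plate's cutoff, the mean test-well inhibition plus 3 SD, cut at about 4.8% in these data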;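 note: hits displace the dye from DNA and so lower well fluorescence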
DNA CAG DR – DNA CAG dye complex inhibition, dose response counter-screen; shares compounds with rCAG RNA binder; DNA CAG/GTC duplex TO-PRO-1 dye displacement fluorescence; IC50, µM; 20% of 250 active; AID 686960; in the data active = IC50 below about 10 µM
Of the large screens only hits and unclear results are named; the others gave an inactive call (follow-up assays come after a bar, where shown). Sampled rows, rich in hits. Any-hit rate of the full collection: about 2.6%.

CCn1nc(NS(=O)(=O)c2ccc([N+](=O)[O-])cc2)c2cc3ccc(C)cc3nc21	rCAG RNA binder 53 | rCAG binder conf 37 | dCAG dye counter 9.6
COC1=C/C(=C/c2c(N)n3nc(-c4ccc(C)cc4)sc3nc2=O)C=CC1=O	rCAG RNA binder 63, NadD inh 35 | rCAG binder conf 59 | dCAG dye counter 19
CC(C)Oc1cccc(-c2n[nH]c(=S)n2N=Cc2ccc(OCc3ccccc3)cc2)c1	rCAG RNA binder 51 (no result: LMPTP inh, Scp1 inh, NadD inh, STEP block) | rCAG binder conf 52 | dCAG dye counter 26
O=C(Nc1nc(-c2ccco2)c(-c2ccco2)s1)C1CCC1	rCAG RNA binder 37 | rCAG binder conf inactive | dCAG dye counter 11
O=C(O)c1ccccc1NS(=O)(=O)c1ccc2ccccc2c1	rCAG RNA binder 39 | rCAG binder conf inactive | dCAG dye counter 6.1
Fc1ccccc1-c1n[nH]c(=S)n1N=Cc1ccc(-c2ccccc2)cc1	rCAG RNA binder 60 (no result: LMPTP inh, Scp1 inh, NadD inh, STEP block) | rCAG binder conf 48 | dCAG dye counter 14
Nc1c(N)c2ccccc2oc1=O	none
Cc1cc(C)c2nc(NNC(=O)c3ccc(S(=O)(=O)N4CCCC(C)C4)cc3)sc2c1 (centres undefined)	rCAG RNA binder 47.5 | rCAG binder conf 52.1 | dCAG dye counter 22.8
COc1cc(/C=C/c2cccc[n+]2C)ccc1OCC(=O)Nc1ccccc1	none
CC(C)NC(=O)[C@]1(C#N)CC(=O)N(C)[C@@H]1c1ccccc1	none (no result: LMPTP inh, Scp1 inh, NadD inh, STEP block)
COc1cc(OC)c2c(O)c3c(=O)cc(C)oc3c(-c3c(OC)cc4cc5c(c(O)c4c3O)C(=O)CC(C)(O)O5)c2c1 (centres undefined)	rCAG RNA binder 44 (no result: LMPTP inh, Scp1 inh, NadD inh, STEP block) | rCAG binder conf 41 | dCAG dye counter 22
CCCCOc1cccc(C(=O)NCCc2ccccc2-c2ccccc2CCC(=O)NCc2ccccc2)c1	none (no result: LMPTP inh, Scp1 inh, NadD inh, STEP block)
CC(C)(C)C(=O)NC1=NN(c2c(Cl)cc(Cl)cc2Cl)C(=O)C1	rCAG RNA binder 44 | rCAG binder conf inactive | dCAG dye counter inactive
COc1ccc2c(c1)CNC2CS(=O)(=O)NC1CCCC1 (centres undefined)	none (no result: LMPTP inh, Scp1 inh, NadD inh, STEP block)
COc1ccc(C2=NN(c3ccccc3)C(c3cn(CCC(=O)O)nc3-c3ccccc3)C2)cc1 (centres undefined)	rCAG RNA binder 39.0 | rCAG binder conf 45.5 | dCAG dye counter 11.9
C[C@@H]1ON(C)[C@H]2C[C@H]3c4cc(-c5cccc(Cl)c5)ccc4CCN3C[C@@H]12	none (no result: LMPTP inh, Scp1 inh, NadD inh, STEP block)
Cc1ccc2c(c1)C1CS(=O)(=O)N(CC(C)C)C(=O)N1C2 (centres undefined)	none (no result: LMPTP inh, Scp1 inh, NadD inh, STEP block)
Cc1ccc(S(=O)(=O)N2[C@@H](c3cccc(Cl)c3)C(C(=O)O)=CC[C@H]2c2ccc(C(C)C)cc2)cc1	rCAG RNA binder 85 | rCAG binder conf 80 | dCAG dye counter 45
COC(=O)[C@]12C[C@H](CC(=O)NCc3cccc(C(F)(F)F)c3)C(=O)N(Cc3ccccc3)C1=C[C@H](C(C)C)O[C@@H]2C1CC1	none (no result: LMPTP inh, Scp1 inh, NadD inh, STEP block)
C/C(=N\NC(=O)c1cccc(S(=O)(=O)Nc2ccc(C)cc2C)c1)c1ccncc1	none
Fc1ccc(F)c(Cn2ccc3ccc(-c4ccc5ccn(Cc6cc(F)ccc6F)c5c4)cc32)c1	none (no result: LMPTP inh, Scp1 inh, NadD inh, STEP block)
O=C(O)c1ccccc1NS(=O)(=O)c1cccc(-n2sc3ccccc3c2=O)c1	rCAG RNA binder 72, Scp1 inh 95 | rCAG binder conf 74 | dCAG dye counter 34 | DNA CAG DR 7.2
O=C(NC(Nc1ncc(S(=O)(=O)c2ccc([N+](=O)[O-])cc2)s1)(C(F)(F)F)C(F)(F)F)c1ccc(Cl)cc1	rCAG RNA binder 46 | rCAG binder conf 52 | dCAG dye counter 14
O=C(O)CCC(=O)Nc1sc2c(c1C(=O)Nc1cccc3ccccc13)CCCCC2	rCAG RNA binder 43 | rCAG binder conf inactive | dCAG dye counter 15
Nn1c(SCC(=O)Nc2nc3ccccc3s2)nncc1=O	none
Cc1nc2cc(-c3ccsc3-n3c(C)ccc3C)[nH]n2c(=O)c1Cl	rCAG RNA binder 51 | rCAG binder conf 60 | dCAG dye counter 26
O=C(Nc1cccc(S(=O)(=O)N2CCCCC2)c1)c1ccccc1NS(=O)(=O)c1ccc(F)cc1	rCAG RNA binder 61.1 | rCAG binder conf 75.7 | dCAG dye counter 35.5
O=C(CSc1nnc(COc2ccccc2)n1-c1ccccc1)Nc1ccc2c(c1)OCO2	none (no result: LMPTP inh, Scp1 inh, NadD inh, STEP block)
O=S(=O)(c1ccc(F)cc1)n1c(CN2CCOCC2)nc2ccccc21	none (no result: LMPTP inh, Scp1 inh, NadD inh, STEP block)
CCOC(=O)[C@@]12CCCC=C1N(CCc1ccc(Cl)cc1)C(=O)[C@H]2CC(=O)NCc1ccc(C)o1	none (no result: LMPTP inh, Scp1 inh, NadD inh, STEP block)
Cc1ccc(-n2c(SCc3c(Cl)cccc3Cl)nnc2-c2ccco2)cc1	none (no result: LMPTP inh, Scp1 inh, NadD inh, STEP block)
Cc1ccc(NC(=O)c2ccccc2NS(=O)(=O)c2ccc(F)cc2)cc1S(=O)(=O)N1CCCCC1	rCAG RNA binder 67.5 | rCAG binder conf 83.1 | dCAG dye counter 52.3
O=C(CSCc1ccccc1)Nc1ccccc1C(=O)Nc1ccc(C(=O)O)cc1	none
Cc1cc(NS(=O)(=O)c2ccc(NC(=O)COc3ccccc3[N+](=O)[O-])cc2)no1	none
Cc1ccc(NC(=S)N(Cc2cccc(Br)c2)CC2CCC(C(=O)O)CC2)cc1Cl (centres undefined)	rCAG RNA binder 44 | rCAG binder conf 60 | dCAG dye counter 21 | DNA CAG DR inactive
Cc1ccc(-c2cc(=O)c3cc(F)ccc3[nH]2)cc1	none
Nc1c(C(=O)O)sc2nc(-c3ccccc3)cc(-c3ccc(Cl)cc3)c12	rCAG RNA binder 76 | rCAG binder conf 71 | dCAG dye counter 37
CC(C)NC(=O)N[C@@H]1C[C@@H]2O[C@H](CO)CC[C@@H]2O[C@@H]1CCc1ccc(-c2ccccc2F)cc1	none (no result: LMPTP inh, Scp1 inh, NadD inh, STEP block)
CCn1nc(NS(=O)(=O)c2ccc([N+](=O)[O-])cc2)c2cc3cc(C)ccc3nc21	none
COc1ccc(NC(=O)CSc2nc(O)cc(=O)n2-c2ccccc2)cc1	rCAG RNA binder 37.7 | rCAG binder conf inactive | dCAG dye counter 7.5
O=C(N/N=C/c1ccncc1)c1ccncc1	none
O=S(=O)(Nc1ccc(-c2nc3cccnc3s2)cc1)c1cc(F)ccc1F	rCAG RNA binder 44.8 | rCAG binder conf 35.3 | dCAG dye counter 9.2
CC(=O)c1ccc(NC(=O)C(C)OC(=O)c2ccc(NS(=O)(=O)c3ccc(F)c(F)c3)cc2)cc1 (centres undefined)	rCAG RNA binder 53 | rCAG binder conf 43 | dCAG dye counter 17
COC(=O)[C@]12C[C@H](CC(=O)NCC34CC5CC(CC(C5)C3)C4)C(=O)N(CCc3ccc(OC)c(OC)c3)C1=C[C@H](C(C)C)O[C@@H]2C1CC1	none (no result: LMPTP inh, Scp1 inh, NadD inh, STEP block)
Cc1noc(NS(=O)(=O)c2ccc(NC(=O)C34CC5CC(C3)CC(n3cnc(Br)n3)(C5)C4)cc2)c1C	rCAG RNA binder 41 | rCAG binder conf inactive | dCAG dye counter 7.6
CCCCCCOC(=O)Nc1ccc(S(=O)(=O)Nc2cccc([N+](=O)[O-])c2)cc1	rCAG RNA binder 45 | rCAG binder conf 46 | dCAG dye counter 14
COC(=O)[C@]12C[C@H](CC(=O)NCCc3ccccc3OC)C(=O)N(Cc3ccc(Cl)cc3Cl)C1=C[C@H](C(C)(C)C)O[C@@H]2C	none (no result: LMPTP inh, Scp1 inh, NadD inh, STEP block)
CC1(C(=O)NS(=O)(=O)Cc2cccc(Cl)c2)CCN1C(=O)C/C=C/c1ccccc1 (centres undefined)	rCAG RNA binder 39 (no result: Scp1 inh) | rCAG binder conf 35 | dCAG dye counter 8.3
